Active and inactive are the calls of the source. The rule behind the calls is not given here.
Experiments:
[1] = system: K562; test: Growth inhibition of human K562 cells expressing p210Bcr/Abl after 96 hrs by trypan blue exclusion assay; type: functional, cell-based; settings: K562, 96 h
Outline: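 K562 cells were kept in RPMI with 10% FBS and penicillin–streptomycin at 37 °C under 5% CO2. Cells were seeded at 1 × 10^5 cells/mL with a range of compound concentrations, using DMSO as the negative control. After 96 h, viability was counted by Trypan blue exclusion and expressed as percent of DMSO control to derive GI50.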

[2] = system: DU-145; test: Growth inhibition of human DU145 cells after 96 hrs by trypan blue exclusion assay; type: functional; settings: DU-145, 96 h
[3] = target: Bcr/Abl fusion protein (Homo sapiens, UniProt P00519); test: Inhibition of BCR/ABL p210 autophosphorylation in human K562 cells after 2 hrs by Western blot analysis; type: cell-based
[4] = Aqueous solubility of the compound; type: physicochemical; settings: buffer
[5] = target: Bcr/Abl fusion protein (Homo sapiens) (UniProt P00519+P11274); test: Inhibition of BCR/ABL p210 autophosphorylation in human K562 cells at 0.2 to 10 uM after 2 hrs by Western blot analysis; type: cell-based
Outline: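 Exponentially growing K562 cells were treated for 2 h with rising compound concentrations, diluted from 10 mM DMSO stocks via 1000× DMSO working stocks, or with DMSO vehicle. Lysates were run on 10% SDS–PAGE. Blots were probed sequentially for phospho-BCR-ABL and total BCR-ABL, detected with infrared-dye secondaries, and quantified by densitometry. The phospho signal was normalized to total, with % inhibition relative to vehicle.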

[6] = Aqueous solubility of the compound

Chain of Bcr/Abl fusion protein (P00519 whole entry, the tested form may be a part): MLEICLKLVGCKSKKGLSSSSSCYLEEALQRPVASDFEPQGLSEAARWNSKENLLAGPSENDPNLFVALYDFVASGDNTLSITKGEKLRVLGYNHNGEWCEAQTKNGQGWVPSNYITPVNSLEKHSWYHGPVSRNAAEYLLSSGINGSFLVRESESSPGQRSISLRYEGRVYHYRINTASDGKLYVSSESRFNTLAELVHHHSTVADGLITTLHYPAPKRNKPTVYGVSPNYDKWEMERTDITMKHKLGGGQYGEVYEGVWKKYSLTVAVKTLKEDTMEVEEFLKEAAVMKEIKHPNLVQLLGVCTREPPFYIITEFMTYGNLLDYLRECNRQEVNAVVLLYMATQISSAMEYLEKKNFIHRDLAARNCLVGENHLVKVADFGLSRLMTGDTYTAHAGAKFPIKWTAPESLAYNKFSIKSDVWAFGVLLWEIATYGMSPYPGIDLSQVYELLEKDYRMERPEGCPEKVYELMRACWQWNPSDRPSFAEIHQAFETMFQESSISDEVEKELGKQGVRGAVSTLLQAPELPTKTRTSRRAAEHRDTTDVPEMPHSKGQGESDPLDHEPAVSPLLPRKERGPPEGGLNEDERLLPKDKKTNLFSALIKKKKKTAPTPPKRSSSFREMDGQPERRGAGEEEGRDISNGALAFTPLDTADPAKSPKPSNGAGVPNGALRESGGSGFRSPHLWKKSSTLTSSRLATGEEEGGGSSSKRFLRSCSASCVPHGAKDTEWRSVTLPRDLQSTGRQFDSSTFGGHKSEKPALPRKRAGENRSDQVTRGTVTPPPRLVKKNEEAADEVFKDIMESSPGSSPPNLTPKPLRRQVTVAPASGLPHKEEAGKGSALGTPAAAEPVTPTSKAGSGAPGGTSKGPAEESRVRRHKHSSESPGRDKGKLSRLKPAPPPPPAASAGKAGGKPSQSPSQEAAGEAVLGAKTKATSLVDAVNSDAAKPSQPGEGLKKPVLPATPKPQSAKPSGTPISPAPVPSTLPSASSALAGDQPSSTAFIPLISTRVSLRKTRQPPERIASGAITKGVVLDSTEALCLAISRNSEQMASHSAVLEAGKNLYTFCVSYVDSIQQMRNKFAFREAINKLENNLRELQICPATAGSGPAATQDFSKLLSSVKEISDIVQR
Chain of Bcr/Abl fusion protein (P11274 whole entry, further chain, the tested form may be a part): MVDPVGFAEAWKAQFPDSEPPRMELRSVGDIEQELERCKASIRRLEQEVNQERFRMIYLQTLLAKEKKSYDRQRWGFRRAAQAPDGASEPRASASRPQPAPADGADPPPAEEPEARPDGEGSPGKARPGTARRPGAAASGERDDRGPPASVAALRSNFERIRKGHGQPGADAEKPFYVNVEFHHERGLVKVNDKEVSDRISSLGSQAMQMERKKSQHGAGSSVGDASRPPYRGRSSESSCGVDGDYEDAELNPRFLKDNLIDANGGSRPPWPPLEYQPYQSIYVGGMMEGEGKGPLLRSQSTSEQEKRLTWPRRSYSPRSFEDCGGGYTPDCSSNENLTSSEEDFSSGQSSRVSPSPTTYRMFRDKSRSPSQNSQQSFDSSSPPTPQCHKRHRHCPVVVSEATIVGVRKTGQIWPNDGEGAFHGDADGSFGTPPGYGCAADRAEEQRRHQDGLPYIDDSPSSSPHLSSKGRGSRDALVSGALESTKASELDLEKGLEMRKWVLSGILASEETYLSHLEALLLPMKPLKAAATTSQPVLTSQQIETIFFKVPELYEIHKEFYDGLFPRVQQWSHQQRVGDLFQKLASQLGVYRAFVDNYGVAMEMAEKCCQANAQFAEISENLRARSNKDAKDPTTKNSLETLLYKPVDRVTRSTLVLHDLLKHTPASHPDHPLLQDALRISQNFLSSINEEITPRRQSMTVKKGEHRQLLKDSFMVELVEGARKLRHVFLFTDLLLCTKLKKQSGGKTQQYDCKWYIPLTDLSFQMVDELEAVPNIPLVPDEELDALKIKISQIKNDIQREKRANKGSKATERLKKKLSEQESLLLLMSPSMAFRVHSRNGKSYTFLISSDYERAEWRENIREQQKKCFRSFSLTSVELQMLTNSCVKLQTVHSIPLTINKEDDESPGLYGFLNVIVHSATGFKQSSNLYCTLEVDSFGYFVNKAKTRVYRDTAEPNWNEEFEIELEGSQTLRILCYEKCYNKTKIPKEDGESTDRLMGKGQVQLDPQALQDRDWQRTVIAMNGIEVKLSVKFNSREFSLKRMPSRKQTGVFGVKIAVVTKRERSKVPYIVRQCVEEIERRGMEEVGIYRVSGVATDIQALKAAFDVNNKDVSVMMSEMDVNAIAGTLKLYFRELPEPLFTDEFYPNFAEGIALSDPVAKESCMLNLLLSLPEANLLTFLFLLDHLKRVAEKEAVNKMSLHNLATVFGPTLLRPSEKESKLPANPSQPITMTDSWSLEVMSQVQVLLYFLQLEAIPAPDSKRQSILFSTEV
Chain of Bcr/Abl fusion protein (Homo sapiens) (P00519 whole entry, looked up, the tested form may be a part): as the sequence (P00519 whole entry, the tested form may be a part) above
Chain of Bcr/Abl fusion protein (Homo sapiens) (P11274 whole entry, looked up, the tested form may be a part): as the sequence (P11274 whole entry, further chain, the tested form may be a part) above

| SMILES | GI50 [1] | IC50 [1] | GI50 [2] | IC50 [3] | solubility [4] | inhibition [5] | solubility [6] |
| --- | --- | --- | --- | --- | --- | --- | --- |
| O=C(O)c1ccc(C(=O)/C(=C\c2ccc(Cl)c([N+](=O)[O-])c2)SCc2ccc(Cl)cc2Cl)cc1 | < 1000 nM | 600 nM | 1000 nM | 2500 nM | < 1000 µg/mL |  |  |
| O=C(O)c1ccc(C(=O)/C(=C\c2ccc(F)c([N+](=O)[O-])c2)Sc2ccc(Br)cc2)cc1 |  | 1500 nM |  | 20000 nM | < 1000 µg/mL |  |  |
| O=C(O)c1ccc(C(=O)/C(=C\c2ccc(F)c([N+](=O)[O-])c2)SCc2ccccc2)cc1 |  | 300 nM |  | 2500 nM | < 1000 µg/mL |  |  |
| CN1CCN(CCNC(=O)c2ccc(C(=O)/C(=C\c3ccc(F)c([N+](=O)[O-])c3)SCc3ccc(Br)cc3)cc2)CC1 | 1000 nM | 2500 nM | 1000 nM | 2500 nM | > 10000 µg/mL | Active | > 10000 µg/mL |
| O=C(O)c1ccc(C(=O)/C(=C\c2ccc(Cl)c([N+](=O)[O-])c2)SCc2ccccc2F)cc1 | < 1000 nM | 800 nM | 1000 nM | 10000 nM | < 1000 µg/mL |  |  |
| O=C(O)c1ccc(C(=O)/C(=C\c2ccc(O)c(Br)c2)SCc2ccc(Br)cc2)cc1 | 25000 nM | 35000 nM | 25000 nM | > 20000 nM | < 1000 µg/mL |  |  |
| O=C(O)c1ccc(C(=O)/C(=C\c2ccc(Cl)c([N+](=O)[O-])c2)S(=O)(=O)Cc2ccc(Br)cc2)cc1 | 25000 nM | 25000 nM | 25000 nM | > 20000 nM | < 1000 µg/mL |  |  |
| O=C(O)c1ccc(C(=O)/C(=C\c2cc([N+](=O)[O-])ccc2F)SCc2ccc(Br)cc2)cc1 |  | 7500 nM |  | > 20000 nM | < 1000 µg/mL |  |  |
| O=C(O)c1ccc(C(=O)/C(=C\c2ccc(F)cc2[N+](=O)[O-])SCc2ccc(Br)cc2)cc1 |  | 20000 nM |  | > 20000 nM | < 1000 µg/mL |  |  |
| O=C(/C(=C\c1ccc(F)c([N+](=O)[O-])c1)SCc1ccc(F)cc1)c1ccc(C(=O)N2CCN(CCO)CC2)cc1 |  | 500 nM |  | 500 nM | > 10000 µg/mL | Active | > 10000 µg/mL |
| O=C(O)c1ccc(C(=O)/C(=C\c2ccc(F)c([N+](=O)[O-])c2)SCc2ccc(F)cc2)cc1 | < 1000 nM | 400 nM | 1000 nM | 2500 nM | < 1000 µg/mL |  |  |
| O=C(O)c1ccc(C(=O)/C(=C\c2ccc(Br)c([N+](=O)[O-])c2)SCc2ccc(F)cc2)cc1 | < 1000 nM | 400 nM | 1000 nM | 15000 nM | < 1000 µg/mL |  |  |
| O=C(O)c1ccc(C(=O)/C(=C\c2ccc(F)c([N+](=O)[O-])c2)SCc2ccc(Cl)cc2)cc1 | 10000 nM | 500 nM | 50000 nM | 2500 nM | < 1000 µg/mL |  |  |
| O=C(O)c1ccc(C(=O)/C(=C\c2ccc(Cl)c([N+](=O)[O-])c2)SCc2ccc(Cl)cc2)cc1 | < 1000 nM | 500 nM | 1000 nM | 10000 nM | < 1000 µg/mL |  |  |
| O=C(O)c1ccc(C(=O)/C(=C\c2ccc(O)c([N+](=O)[O-])c2)SCc2ccc(Br)cc2)cc1 | 50000 nM | 75000 nM | 50000 nM | > 20000 nM | < 1000 µg/mL |  |  |
| COC(=O)c1ccc(C(=O)/C(=C\c2ccc(F)c([N+](=O)[O-])c2)SCc2ccc(Br)cc2)cc1 |  | 300 nM |  | 750 nM | < 1000 µg/mL | Active |  |
| O=C(O)c1ccc(C(=O)/C(=C\c2ccc([N+](=O)[O-])cc2F)SCc2ccc(Br)cc2)cc1 |  | 7500 nM |  | > 20000 nM | < 1000 µg/mL |  |  |
